# Assay results gathered from unrelated publications.
# Protocols differ between the studies behind these lines.
# Target: Ephrin type-A receptor 2 (EPHA2, Homo sapiens, UniProt P29317)
Compound,effect on,method,concentration,remaining binding [%]
CS(=O)(=O)c1cc(C2(NC(=O)c3cncc4c3cnn4-c3ccc(F)cc3)CC2)ccn1,cell-free assay,competition with immobilised ligand,1 µM,100
COc1ccnn2ncc(-c3ccnc(N(C)C)n3)c12,binding,,1 µM,100
CCC(=N\O)/C(C)=C/c1ccc(F)cc1,cell-free assay,competition with immobilised ligand,1 µM,84
O=C(Nc1c[nH]nc1C(=O)NC1CCNCC1)c1cc(F)cc(F)c1,binding,competition with immobilised ligand,1 µM,100
Cc1nc(C2CCN(C(=O)c3ccc(OC(F)(F)F)cc3N)CC2)c2ncc(N3CCN(C)CC3)cc2n1,cell-free assay,competition with immobilised ligand,1 µM,100
FC(F)(F)Oc1cccc(-c2cnc3ccc(-c4ccncc4)nn23)c1,cell-free assay,competition with immobilised ligand,5 µM,80
CO[C@@H](C)c1c(Nc2ccc([C@H](N(C)C(=O)C3CCS(=O)(=O)CC3)C(F)(F)F)cc2)cnc2cc(Cl)nn12,cell-free assay,competition with immobilised ligand,1 µM,100
CN(CCCC(F)(F)F)c1nccc(-c2cnn3ncccc23)n1,binding,,1 µM,82
COc1cnc(Nc2cccc(S(N)(=O)=O)c2)nc1N1CCN(c2ccccc2)CC1,binding,competition with immobilised ligand,1 µM,100
CN(C)C(=O)Cn1cc(-c2nc([C@@](C)(c3ccc(-c4cnc(N)nc4)cc3)C3CC3)no2)cn1,cell-free assay,competition with immobilised ligand,1 µM,100
C=CC(=O)N1CCC(C(=O)NCC(=O)N2CCN(c3nc(-c4cnc(N)nc4C(F)F)nc(N4CCOCC4)n3)CC2)CC1,binding,competition with immobilised ligand,1 µM,95
Cc1cnn2ncc(-c3ccnc(N(C)C)n3)c2c1,binding,,1 µM,95
O=C(NCc1ncc(C(F)(F)F)cc1Cl)c1ccc2c(c1)C1(CCS(=O)(=O)CC1)[C@@H](C1CC1)N2S(=O)(=O)c1ccc(F)cc1,cell-free assay,competition with immobilised ligand,1 µM,84
C[C@@H]1CN(c2ccc3ncc(-c4ccc5[nH]nc(C6CC6)c5c4)n3n2)C[C@H](C)O1,binding,competition with immobilised ligand,50 nM,86
O=C(c1ccc(Nc2nccc(-c3cc4ccccc4s3)n2)cc1)N1CCC(N2CCCC2)CC1,binding,competition with immobilised ligand,1 µM,65
C[C@@H]1CCN(c2nccc(-c3cnn4ncccc34)n2)C1,binding,,1 µM,93
O=C(c1ccc(Nc2ncc(Cl)c(-c3cc4ccccc4s3)n2)cc1)N1CCC(N2CCCC2)CC1,binding,competition with immobilised ligand,1 µM,60
CN(C)c1ncc(F)c(-c2cnn3ncccc23)n1,binding,,1 µM,80
Cc1cc(C)c(-n2ccn3nc(-c4cccnc4)cc23)cc1NC(=O)c1cc(C#N)cc(S(F)(F)(F)(F)F)c1,cell-free assay,competition with immobilised ligand,0.1 µM,79.6
c1cncc(-c2cccc(Nc3nccc(NC4CCCCC4)n3)c2)c1,binding,competition with immobilised ligand,10 µM,83
Cc1cnc(Nc2ccc(C(=O)N3CCC(N4CCCC4)CC3)cc2)nc1-c1cc2ccccc2s1,binding,competition with immobilised ligand,1 µM,26
NS(=O)(=O)c1cc(NC(=O)Cc2ccccc2)ccc1Oc1cccc(Cl)c1,cell-free assay,competition with immobilised ligand,1 µM,91
F[C@@H]1CCN(c2nccc(-c3cnn4ncccc34)n2)C1,binding,,1 µM,100
COc1ncc2cc3ccccc3nc2c1C#N,cell-free assay,competition with immobilised ligand,5 µM,96
N[C@H]1CCN(c2nccc(-c3cnn4ncccc34)n2)C1,binding,,1 µM,87
C[C@@H](c1ccc(-n2cnc3c(N)ncnc32)cc1)N1CCc2nn(C)c(Cc3ccccc3)c2C1=O,binding,competition with immobilised ligand,0.1 µM,100
